In ChEMBL document CHEMBL3611977, “Synthesis, pharmacological evaluation and docking studies of pyrrole structure-based CB2 receptor antagonists” (Eur J Med Chem, 2015):
pIC50, pKi: −log10 of the molar value. Activity calls are given as the source filed them. No cut-off for these calls is given here.

What was measured:
[1] = biological target: Cannabinoid receptor 2 (Mus musculus) (UniProt P47936); assay: Antagonist/inverse agonist activity at CB2 receptor in mouse BV-2 cells assessed as LPS-induced PGE2 relaese at 10 fold Ki after 16 hrs by ELISA immunoassay in presence of CB2R antagonist SR144528; assay type: cell-based
Cannabinoid receptor 2 (Mus musculus), sequence (P47936 whole entry): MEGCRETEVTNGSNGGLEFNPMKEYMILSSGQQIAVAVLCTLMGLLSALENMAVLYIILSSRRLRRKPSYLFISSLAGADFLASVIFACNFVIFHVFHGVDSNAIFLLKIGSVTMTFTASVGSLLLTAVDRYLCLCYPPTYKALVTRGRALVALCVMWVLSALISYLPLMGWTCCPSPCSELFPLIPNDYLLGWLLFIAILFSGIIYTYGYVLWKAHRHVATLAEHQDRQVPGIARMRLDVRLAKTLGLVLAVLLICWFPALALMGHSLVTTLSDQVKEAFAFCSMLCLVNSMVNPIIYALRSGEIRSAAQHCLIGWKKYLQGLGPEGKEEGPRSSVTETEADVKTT
Method in brief: (§1)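 Mouse BV-2 microglia plated at 5 × 10⁵ cells/well on poly-L-ornithine and grown overnight in DMEM with 10% FBS at 37 °C and 5% CO₂. The medium was switched to 1% FBS 1 h before treatment. Cells were then given LPS (E. coli 055:B5) for 16 h, alone or with test compound, and PGE2 release was measured. Data were analysed by one-way ANOVA.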

Cannabinoid receptor 2 [2] = biological target: T1, Cannabinoid receptor 2 (Homo sapiens, UniProt P34972); assay: Displacement of [3H]-CP55940 from human CB2 receptor transfected in HEK293EBNA cell membranes after 90 mins by liquid scintillation counting analysis; design: species or system HEK293-EBNA
T1 sequence (P34972 whole entry): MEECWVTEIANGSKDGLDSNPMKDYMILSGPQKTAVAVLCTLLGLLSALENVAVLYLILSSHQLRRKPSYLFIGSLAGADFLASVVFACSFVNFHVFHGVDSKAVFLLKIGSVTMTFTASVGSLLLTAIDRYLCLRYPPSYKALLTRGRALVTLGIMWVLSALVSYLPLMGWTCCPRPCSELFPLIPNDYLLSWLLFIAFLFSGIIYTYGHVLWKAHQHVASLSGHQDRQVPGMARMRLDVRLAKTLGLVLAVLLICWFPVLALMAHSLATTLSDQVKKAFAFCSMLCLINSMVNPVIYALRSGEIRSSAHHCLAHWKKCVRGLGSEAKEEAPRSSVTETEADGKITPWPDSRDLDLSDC
Method in brief: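 Human CB2-transfected HEK293EBNA membranes (about 0.18 mg/mL protein) in Tris-HCl with EDTA, MgCl₂ and fatty-acid-free BSA, pH 7.4. Compounds were pre-screened at a single concentration, with full curves only if displacement exceeded 50%. Ki from iterative curve fitting, three independent experiments in triplicate.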

Cannabinoid receptor 1 = Cannabinoid receptor 1 (Homo sapiens, UniProt P21554); assay: Displacement of [3H]-CP55940 from human CB1 receptor transfected in HEK293EBNA cell membranes after 90 mins by liquid scintillation counting analysis; design: species or system HEK293-EBNA
Cannabinoid receptor 1, sequence (P21554 whole entry): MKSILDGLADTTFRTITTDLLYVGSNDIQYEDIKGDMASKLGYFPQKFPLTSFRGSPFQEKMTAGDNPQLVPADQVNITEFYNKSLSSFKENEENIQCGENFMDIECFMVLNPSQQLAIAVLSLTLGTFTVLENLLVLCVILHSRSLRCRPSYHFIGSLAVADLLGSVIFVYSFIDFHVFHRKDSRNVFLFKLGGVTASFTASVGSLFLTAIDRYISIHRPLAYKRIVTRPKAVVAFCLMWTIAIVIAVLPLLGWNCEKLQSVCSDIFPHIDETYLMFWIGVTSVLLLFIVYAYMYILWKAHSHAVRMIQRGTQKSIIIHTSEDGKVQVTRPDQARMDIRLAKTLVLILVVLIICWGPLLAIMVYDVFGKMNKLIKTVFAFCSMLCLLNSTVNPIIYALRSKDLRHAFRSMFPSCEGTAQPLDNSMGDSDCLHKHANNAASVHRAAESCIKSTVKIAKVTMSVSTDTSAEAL

[3] = biological target: Cannabinoid receptor 2 (Mus musculus) (UniProt P47936); assay: Antagonist/inverse agonist activity at CB2 receptor in mouse BV-2 cells assessed as LPS-induced PGE2 relaese at 10 fold Ki after 16 hrs by ELISA immunoassay; assay type: cell-based; method in brief: as §1
[4] = biological target: Cannabinoid receptor 2 (Mus musculus) (UniProt P47936); assay: Antagonist/inverse agonist activity at CB2 receptor in mouse BV-2 cells assessed as inhibition of WIN55,212-2-mediated attenuation of LPS-induced PGE2 release at 10 fold Ki after 16 hrs by ELISA immunoassay; assay type: cell-based; method in brief: as §1
Cannabinoid receptor 2 [5] = biological target: T1, Cannabinoid receptor 2; assay: Antagonist/inverse agonist activity at human CB2 receptor transfected in Chem4 cell membranes after 30 mins by [35S]-GTPgammaS binding assay; assay type: functional
Method in brief: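 Purchased CB2R-containing membranes in 20 mM HEPES with 100 mM NaCl and 10 mM MgCl₂, pH 7.4. Compound was added from 10⁻¹¹ to 10⁻⁵ M together with 30 nM CP55,940 and incubated 30 min at 30 °C. Non-specific signal was defined with unlabelled GTPγS. The reaction was stopped by GF/C filtration with phosphate-buffer washes, then scintillation counting.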

[6] = biological target: Cannabinoid receptor 2 (Mus musculus) (UniProt P47936); settings: BV-2, 10 uM

Compound | pKi (Cannabinoid receptor 2 [2]) | pKi (Cannabinoid receptor 1) | also measured
Cc1ccc(Cn2cc(C(=O)NC[C@@H]3CCC4C[C@@H]3C4(C)C)cc2-c2ccc(Cl)c(C)c2)cc1 | 7.14 | < 5.30 | inhibition [1]: Active; inhibition [3]: Active; inhibition [4]: Active; pIC50 (Cannabinoid receptor 2 [5]): 5.74
Cc1ccc(Cn2cc(C(=O)N[C@@H]3CC4CC[C@@]3(C)C4(C)C)cc2-c2ccc(Cl)c(C)c2)cc1 | 6.79 | 6.43 | 
Cc1ccc(Cn2nc(C(=O)N[C@@H]3C(C)(C)[C@@H]4CC[C@@]3(C)C4)cc2-c2ccc(Cl)c(C)c2)cc1 |  |  | inhibition [6]: Active
Cc1ccc(Cn2cc(C(=O)N3CCCCC3)cc2-c2ccc(Cl)c(C)c2)cc1 | 6.97 | 5.51 | 
Cc1ccc(Cn2nc(C(=O)N[C@@H]3CC4CC[C@@]3(C)C4(C)C)cc2-c2ccc(Cl)c(C)c2)cc1 | 8.14 |  | 
Cc1ccc(Cn2cc(C(=O)NN3CCCCC3)cc2-c2ccc(Cl)c(C)c2)cc1 | < 5.30 | < 5.30 | 
Cc1ccc(Cn2cc(C(=O)NC34CC5CC(CC(C5)C3)C4)cc2-c2ccc(Cl)c(C)c2)cc1 | < 5.30 | < 5.30 | 
Cc1ccc(Cn2cc(C(=O)NN3CCCC3)cc2-c2ccc(Cl)c(C)c2)cc1 | < 5.30 | < 5.30 | 
Cc1ccc(Cn2cc(CN3CCN(c4ccc(Cl)c(Cl)c4)CC3)cc2-c2ccc(Cl)c(C)c2)cc1 | < 5.30 | < 5.30 | 
Cc1ccc(Cn2cc(C(=O)N[C@H](C)C3CCCCC3)cc2-c2ccc(Cl)c(C)c2)cc1 | < 5.30 | < 5.30 | 
Cc1ccc(Cn2cc(C(=O)NCC34CC5CC(CC(C5)C3)C4)cc2-c2ccc(Cl)c(C)c2)cc1 | < 5.30 | < 5.30 | 
Cc1ccc(Cn2cc(CN3CCN(c4ccc(Cl)cc4)CC3)cc2-c2ccc(Cl)c(C)c2)cc1 | < 5.30 | < 5.30 | 
Cc1ccc(Cn2cc(C(=O)N[C@@H]3C(C)(C)C4CC[C@@]3(C)C4)cc2-c2ccc(Cl)c(C)c2)cc1 | 8.24 | 5.83 | inhibition [1]: Active; inhibition [3]: Active; inhibition [4]: Active; pIC50 (Cannabinoid receptor 2 [5]): 6.77
Cc1ccc(Cn2cc(C(=O)N[C@@H]3C[C@@H]4C[C@H]([C@H]3C)C4(C)C)cc2-c2ccc(Cl)c(C)c2)cc1 | < 5.30 |  | 
Cc1ccc(Cn2cc(C(=O)NN3CCCCCC3)cc2-c2ccc(Cl)c(C)c2)cc1 | 6.24 | < 5.30 | 
Cc1ccc(Cn2cc(C(=O)N[C@H]3C[C@@H](C)CC[C@@H]3C(C)C)cc2-c2ccc(Cl)c(C)c2)cc1 | 5.96 | < 5.30 | 
Cc1ccc(Cn2cc(C(=O)Nc3cccc4ccccc34)cc2-c2ccc(Cl)c(C)c2)cc1 | < 5.30 | < 5.30 | 
Cc1ccc(Cn2cc(CN[C@@H]3C(C)(C)C4CC[C@@]3(C)C4)cc2-c2ccc(Cl)c(C)c2)cc1 | 6.46 |  | 
Cc1ccc(Cn2cc(C(=O)N[C@@H](C)C3CCCCC3)cc2-c2ccc(Cl)c(C)c2)cc1 | 6.31 |  | 
Cc1ccc(Cn2cc(C(=O)N3CCN(c4ccccc4Cl)CC3)cc2-c2ccc(Cl)c(C)c2)cc1 | 5.77 | < 5.30 | 
Cc1ccc(Cn2cc(C(=O)NC3CCCCC3)cc2-c2ccc(Cl)c(C)c2)cc1 | 6.61 | < 5.30 | 
